Data on 12 molecules can be found in ChEMBL document CHEMBL4004865, “Synthesis, SAR and molecular docking study of novel non-β-lactam inhibitors of TEM type β-lactamase” (Bioorg Med Chem Lett, 2017).

Assay [1] has as its system Escherichia coli. Kind of assay: Inhibition of Escherichia coli beta-lactamase TEM-171 using CENTA as substrate at 100 uM by UV spectrophotometric method relative to control. In outline:
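Substrate and each inhibitor were tested at one fixed concentration. The initial rate V0 of substrate hydrolysis was recorded. The relative activity decrease (%) was calculated from V0 with inhibitor versus V0 of the enzyme-only control.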

In assay [2] the test system is Escherichia coli. Kind of assay: Inhibition of Escherichia coli beta-lactamase TEM-171 assessed as initial hydrolysis rate of substrate CENTA at 100 uM by UV spectrophotometric method (reference value: 0.74 +/- 0.11 uM/s). In outline: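 TEM-171 β-lactamase at 10 nM. Substrate and each inhibitor were tested at one fixed concentration. The initial rate V0 of substrate hydrolysis was recorded. The relative activity decrease (%) was calculated from V0 with inhibitor versus V0 of the enzyme-only control.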

The structures appear in SMILES notation.

As to `O=C(O)C(=O)Nc1ccc(Oc2ccc(Cl)cc2Cl)cc1`, the inhibition in assay [1] worked out at 31%. For the same molecule, the V0 in assay [2] is 0.51 µM/s.
Taken in the same sequence, the figures for `O=C(O)c1ccc(NC(=S)Nc2ccc(Oc3ccccc3)cc2)cc1` were 20.3% and 0.59 µM/s.
The molecule `O=C(O)CCCC(=O)Nc1ccc(Oc2ccc(Cl)cc2Cl)cc1` registered an inhibition in assay [1] of 31%. In addition, the V0 in assay [2] is 0.51 µM/s.
For the molecule `O=C(O)CCCC(=O)Nc1ccc(Oc2ccccc2)cc1`, the inhibition in assay [1] was determined as 1.4%. Further, the V0 in assay [2] amounted to 0.73 µM/s.
Taken in the same sequence, the figures for `O=C(O)c1ccc(NC(=S)Nc2ccc(Oc3ccc(Cl)cc3)cc2)cc1` were 28.4% and 0.53 µM/s.
The like results for `O=C(O)c1ccc(NC(=S)Nc2ccc(Oc3ccc(Cl)cc3Cl)cc2)cc1` were, in that order, 50% and 0.37 µM/s.
Take `O=C(O)CCC(=O)Nc1ccc(Oc2ccc(Cl)cc2)cc1`: the inhibition in assay [1] was found to be 5.4%. For the same molecule, in assay [2], the V0 was 0.7 µM/s.
The molecule `O=C(O)CCCC(=O)Nc1ccc(Oc2ccc(Cl)cc2)cc1` gave an inhibition in assay [1] of 1.4%. The V0 in assay [2] amounted to 0.73 µM/s.
In the case of `O=C(O)CCCC(=O)Nc1ccc(Oc2ccc(Br)cc2)cc1`, the V0 in assay [2] was determined as 0.53 µM/s.
In assay [1], `O=C(O)CCC(=O)Nc1ccc(Oc2ccc(Cl)cc2Cl)cc1` yielded an inhibition of 38%. In addition, the V0 in assay [2] is 0.46 µM/s.
Regarding `O=C(O)CCC(=O)Nc1ccc(Oc2ccc(Br)cc2)cc1`, the inhibition in assay [1] is 28%. Further, the V0 in assay [2] was 0.53 µM/s.
In assay [1], `O=C(O)CCC(=O)Nc1ccc(Oc2ccccc2)cc1` returned an inhibition of 1.4%. Further, the V0 in assay [2] came out at 0.73 µM/s.
